Assays:
[1] = system: JIMT-1 breast cancer cells; assay: MTT dose response assay, JIMT-1 cells in 2D and 3D PCL 96-well plates; format: cell-based, human; settings: JIMT-1, 2D culture, hypoxia (1 % O2), 72 h, mean of three experiments ± SEM
How it was run: (§1)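 Accutase-detached cells seeded at 7000 (2D) or 21,000 (3D; O2-plasma-treated, ethanol-sterilized PCL fibre-mesh wells) per 180 μL. After 24 h normoxic attachment, compound added, then 72 h at 18 % O2/5 % CO2 or 1 % O2. MTT (20 μL of 5 mg/mL) 2 h; formazan dissolved in DMSO (2D 15 min, 3D 2 h shaking); absorbance background-subtracted. IC50 = 50 % MTT reduction; ≥3 experiments, 3–6 wells/concentration.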

[2] = system: human dermal fibroblasts (HDFs); assay: MTT dose response assay, HDFs in 2D and 3D PCL 96-well plates; format: cell-based; settings: HDF, 72 h, mean of three experiments ± SEM
How it was run: as §1

[3] = system: JIMT-1 cells; settings: JIMT-1, 2D cultures, normoxia, FBS-supplemented medium; cited from earlier work

salinomycin analogue 20-ethyl carbonate-Na [SAEC]
IC50 [1]: 80.4 ± 13.3 nM | IC50 ([2]; 2D culture, hypoxia (1 % O2)): 239 ± 6.2 nM | IC50 ([2]; 2D culture, normoxia (18 % O2)): 97.7 ± 11.8 nM | IC50 ([2]; 3D culture, hypoxia (1 % O2)): 316 ± 35.1 nM | IC50 ([2]; 3D culture, normoxia (18 % O2)): 150 ± 34.4 nM | IC50 [3]: 90 ± 0.02 nM

Reference: paper PMC8024882 (Toxicology Reports, 2021)
